# Source: PubChem
# This is a sample that favours compounds with a hit; in the whole collection about 1.9% have one here.
# GRK2 aptamer HTS – blocks RNA aptamer binding to human GRK2. bead flow cytometry, FAM-aptamer displacement from GRK2. inhibition of aptamer binding, % at 10 µM. hit rate 0.59% among 330,000. AID 488847;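 active means inhibition of aptamer binding above 40%, roughly 3 SD of noise, on plates passing a quality check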;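 further: median bead fluorescence of bound FAM aptamer so fluorescent compounds give negative values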
# SR-BI DiI inh – mouse SR-BI HDL lipid transfer inhibition | hit rate 0.96% among 320,000 | inhibition, % at 12.5 µM | ldlA[mSR-BI] CHO cells, DiI-HDL uptake fluorescence, 3 h | Q61009;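 active means mean replicate inhibition of at least 70% and a set share of replicates each scoring 70 or more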
# Target sequence (Q61009 whole entry, looked up): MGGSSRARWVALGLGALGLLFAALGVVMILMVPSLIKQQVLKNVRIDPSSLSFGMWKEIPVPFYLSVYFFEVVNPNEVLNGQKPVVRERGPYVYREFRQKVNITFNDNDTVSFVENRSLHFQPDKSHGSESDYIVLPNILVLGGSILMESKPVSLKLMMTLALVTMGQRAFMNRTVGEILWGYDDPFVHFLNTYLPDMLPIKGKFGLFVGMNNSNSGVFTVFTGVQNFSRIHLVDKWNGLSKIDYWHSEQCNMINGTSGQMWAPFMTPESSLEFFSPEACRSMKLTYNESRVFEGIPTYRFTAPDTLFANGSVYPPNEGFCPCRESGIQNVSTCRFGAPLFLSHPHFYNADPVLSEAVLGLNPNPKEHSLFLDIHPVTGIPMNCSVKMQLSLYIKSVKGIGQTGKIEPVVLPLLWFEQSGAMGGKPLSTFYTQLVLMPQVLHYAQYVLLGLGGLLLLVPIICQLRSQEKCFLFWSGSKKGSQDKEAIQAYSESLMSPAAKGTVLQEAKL
# SR-BI uptake up – SR-BI HDL lipid transfer activation. activation, % at 12.5 µM. hit rate 0.096% among 320,000. CHO ldlA[mSR-BI] cells, DiI-HDL uptake fluorescence, 3 h; 100 = double the neutral-control signal;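 active means mean replicate activation of at least 60% and every replicate at or above 60%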
#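 System: CHO ldlA[mSR-BI] cells / Medium: HEPES-buffered (25 mM, pH 7.4) F12 plus 0.5% BSA / Probe or stimulus: labelled HDL, 10 µg/mL / Doses: single compound concentration, delivered by pin transfer / Schedule: 3 h, 37 °C / Measured by: DiI fluorescence, bottom read / Measure: cell-associated DiI fluorescence as measure of HDL uptake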
# Rin1-Abl PPI inh – inhibitors of human Rin1-Abl protein interaction | P00519+Q13671 | TR-FRET Rin1/Abl binding, biochemical | inhibition, % at 7.35 µM | hit rate 0.4% among 360,000 | AID 588664; in the data active means inhibition above about 5%, passing the limit was not always enough
# A number is an active result; n = inactive; x = not tested or not shown.
SMILES,GRK2 aptamer HTS,SR-BI DiI inh,SR-BI uptake up,Rin1-Abl PPI inh
O=C(c1noc2c1CCCC2)N1CCCC(N2CCN(c3ccccc3F)CC2)C1 (centres undefined),n,73,n,n
Oc1nc(Nc2ccc(F)cc2)sc1/C=C1\C=Nc2ccccc21,n,x,x,n
COc1ccc(CCNC(=O)C2CCCN(c3nc4ccccc4s3)C2)cc1OC (centres undefined),n,79,n,n
COc1ccc(S(=O)(=O)Nc2cc(SCC(=O)O)c(O)c3ccccc23)cc1,n,n,n,n
CCCC(O)(c1ccc(Cl)cc1)C(CN1CCOCC1)c1ccc(Cl)cc1 (centres undefined),n,78.9,n,n
Cn1c(-c2ccc(F)cc2)cnc1NCc1ccccc1F,n,87.7,n,n
COc1ccc(S(=O)(=O)CCC(=O)NCCc2cccc(C)c2)cc1,n,n,n,n
CSc1ccccc1NC(=O)COC(=O)c1ccc(-n2nc(C)cc2C)cc1,n,n,n,n
O=C(Nc1nc2ccccc2s1)c1ccc(OCC2CCCO2)cc1 (centres undefined),n,n,n,n
CN(C(=O)COC(=O)c1ccc(Cl)c(S(=O)(=O)NCc2ccccc2)c1)C1CCS(=O)(=O)C1 (centres undefined),x,n,n,n
NC(=S)N/N=C/c1ccc(-c2ccc(Cl)c(Cl)c2)o1,n,86,n,n
Cc1ccc(S(=O)(=O)N2CCN(C(=O)c3ccccn3)CC2)c(C)c1,n,n,n,n
COc1ccc(NC(=O)Nc2nnc([C@@H]3C[C@H](O)[C@@H](CO)O3)s2)cc1,x,x,x,n
CCCc1c(C(=O)N/N=C/c2ccc3c(c2)OCO3)nnn1-c1nonc1N,x,x,x,n
COc1ccc(C(=O)NNC(=O)c2cc3ccccc3cc2O)cc1,n,115,n,n
CCN1CCSc2ccc(C(=O)Nc3ccc(NC(C)=O)cc3)cc21,n,80,n,n
CCC(=O)N(Cc1ccco1)c1nc(-c2ccc(OC)cc2)cs1,n,n,n,n
Cc1cccc(C)c1OCC(=O)Nc1oc(-c2ccccc2)c(-c2ccccc2)c1C#N,n,81.6,n,n
COc1ccc(-c2[nH]ncc2N=Nc2cc(C)cc(C)c2)cc1,n,84,n,n
CCCc1nc2c3ccccc3ccn2c1Cc1ccc(OC)cc1C,x,x,x,n
COC(=O)C1CCN(C(=O)c2cc(-c3ccco3)nc3ccccc23)CC1,76,n,n,n
COc1cccc(-c2csc(NC(=O)Nc3ccccc3)n2)c1,n,77,n,n
Cc1ccccc1-c1csc(C(O)c2ccccc2)n1 (centres undefined),x,x,x,n
C[C@@H]1CN([C@@H](C)CO)C(=O)c2cc(NS(=O)(=O)c3cccs3)ccc2O[C@H]1CN(C)Cc1ccc(C(F)(F)F)cc1,n,n,n,n
Cc1nc(NC(=O)c2ccco2)sc1-c1csc(Nc2ccc(Cl)cc2)n1,n,84,n,n
SMILES,GRK2 aptamer HTS,SR-BI DiI inh,SR-BI uptake up,Rin1-Abl PPI inh
COc1ccc(OCCn2cc(C=O)c3ccccc32)cc1,n,n,n,n
CC(=O)c1cccc(NC(=O)c2cc(S(=O)(=O)N3CCOCC3)cs2)c1,n,78,n,n
COc1ccc(NC(=O)CCn2c(=O)c3cccn3c3ccccc32)c(OC)c1,n,75,n,n
CCC(CC)C(=O)Nc1cc(C(=O)OC)ccc1C(=O)OC,n,n,67,n
O=C(CSc1nc2ccccc2c(=O)n1-c1ccccc1)N1CCC1,n,n,n,n
CCOc1ccccc1Nc1nnc(SCC(=O)Nc2nc(-c3ccc(OC)cc3)cs2)s1,n,76,n,n
O=C(NNC(=O)c1cc2ccccc2o1)c1ccc(F)cc1,x,n,n,n
COc1ccc(-c2nnn(CC(=O)N(C3CCCC3)C(C)C(=O)NC3CCCC3)n2)cc1OC (centres undefined),n,n,n,n
O=[N+]([O-])c1ccccc1/C=C/C=N/Nc1ccc(S(=O)(=O)Nc2ccc(Cl)cc2)cc1[N+](=O)[O-],n,100,n,n
